ABCB6 inh 2 = ABCB6 transporter inhibitors, primary screen, K562-ABCB6 cells, flow cytometry, MLPCN library; ATP-binding cassette sub-family B member 6 (Homo sapiens), Q9NP58; K562-ABCB6 porphyrin accumulation, 1 h; hits give low values; fluorescence ratio to DMSO, % at 10 µM; 0.19% of 360,000 active; AID 602162, 2011;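 active = fluorescence ratio to DMSO below 75%, the collection mean minus 3 SD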;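 note: signal is porphyrin accumulated inside mitochondria; 100% equals median channel fluorescence of DMSO control wells; lower ratio means ABCB6 inhibition with less porphyrin fluorescence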
FXN GAA850 act = FXN promoter activators, primary screen, cell-based, luciferase luminescence, HEK293 lucGAA850. 0.56% of 360,000 active. HEK293 lucGAA850 FXN promoter luciferase reporter, 24 h; percent of 10 µM SAHA response. AID 540364, 2011. activation, % at 6 µM;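 active = activation above the average of all compounds screened plus 3 SD, cutoff fixed separately per campaign, cut at about 7.5% in these data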;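 note: 0% = DMSO wells and 100% = 10 µM SAHA wells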
AHR activator = AHR activators, primary screen, cell-based, luminescence, luciferase reporter, human; activation, % at 5 µM; AHR-responsive luciferase reporter cells; 2.5% of 320,000 active; AID 2796, 2010; in the data active = activation above about 47%;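 note: 0% = vehicle wells and 100% = reference agonist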
Target sequence (P35869 whole entry, looked up): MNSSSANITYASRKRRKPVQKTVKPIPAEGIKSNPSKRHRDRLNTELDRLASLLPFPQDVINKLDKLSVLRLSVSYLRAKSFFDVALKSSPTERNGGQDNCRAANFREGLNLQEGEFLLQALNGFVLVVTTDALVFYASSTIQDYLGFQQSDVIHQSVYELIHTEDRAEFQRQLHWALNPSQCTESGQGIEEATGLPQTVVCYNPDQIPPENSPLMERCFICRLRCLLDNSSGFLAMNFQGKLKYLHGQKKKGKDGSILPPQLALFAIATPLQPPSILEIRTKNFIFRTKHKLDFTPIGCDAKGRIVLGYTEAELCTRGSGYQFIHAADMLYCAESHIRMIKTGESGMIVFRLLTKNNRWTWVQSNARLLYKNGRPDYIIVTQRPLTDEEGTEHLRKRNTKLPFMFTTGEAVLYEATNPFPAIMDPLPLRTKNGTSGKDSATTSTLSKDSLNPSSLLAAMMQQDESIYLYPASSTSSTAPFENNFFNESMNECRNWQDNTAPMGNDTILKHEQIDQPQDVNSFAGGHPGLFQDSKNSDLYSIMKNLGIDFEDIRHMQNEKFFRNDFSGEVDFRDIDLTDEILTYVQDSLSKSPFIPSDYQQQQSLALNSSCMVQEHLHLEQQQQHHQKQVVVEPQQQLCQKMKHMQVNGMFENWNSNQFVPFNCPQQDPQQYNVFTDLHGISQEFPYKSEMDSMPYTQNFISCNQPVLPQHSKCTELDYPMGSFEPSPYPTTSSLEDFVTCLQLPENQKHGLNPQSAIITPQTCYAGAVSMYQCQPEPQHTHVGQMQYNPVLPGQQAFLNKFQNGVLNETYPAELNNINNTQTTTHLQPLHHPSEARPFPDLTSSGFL
STAT3 activator = IL-6 driven STAT3 reporter potentiators, primary screen, U3A cells, luciferase, luminescence, MLSCN library | activation (% of control), % at 5.6 µM | AID 871, 2007 | IL-6 STAT3-luciferase reporter; 100% = signal with IL-6 EC80 alone | 0.91% of 190,000 active;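 active = activation above the screen-wide mean of compound activation plus 3 SD, cut at about 130% in these data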;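 note: 0% = background luminescence of wells with medium and substrate only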
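Material: STAT3-luciferase reporter U3A cells. Controls: IL-6-treated wells, 100% activation. Read-out: % activation versus median of IL-6-stimulated wells. Probe or stimulus: IL-6 stimulus at 33 ng/mL final. Timing: compound 1 h, then IL-6 6 h at 37 °C. Signal: reporter luminescence signal.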
GAA30 FXN cntr = GAA30 FXN promoter activators, confirmation, counter-screen for GAA850 frataxin promoter activator project, cell-based, luminescence, HEK293, lucGAA30, triplicate. shares compounds with FXN GAA850 act. HEK293 lucGAA30 FXN promoter luciferase, 24 h; DMSO = 0%, 5 µM ipriflavone = 100%. activation, % at 6 µM. 66% of 1,900 active. AID 588350, 2011;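 active = mean activation above the mean of solvent-only control wells plus 3 SD, cut at about 22% in these data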;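 note: counterscreen of GAA850 promoter hits where activity marks nonselective or luminescence artifacts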
GAA850 confirm = FXN GAA850 promoter activators in reporter cells, confirmation, cell-based, luminescence, HEK293 lucGAA850, triplicate. activation, % at 6 µM. 86% of 1,900 active. shares compounds with FXN GAA850 act. AID 588351, 2011. HEK293 lucGAA850 FXN promoter luciferase reporter, 24 h; 100% = activation by SAHA;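 active = mean activation above a set limit taken from the primary screen, cut at about 8% in these data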;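 note: 0% = DMSO wells and 100% = 10 µM SAHA wells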
Starred values were filed as active, the others as inactive; nt = no result given. Rows were chosen to be rich in hits. Some 3.3% of all compounds tested hit in one or more screens of this group.

SMILES | ABCB6 inh 2 | FXN GAA850 act | AHR activator | STAT3 activator | GAA30 FXN cntr | GAA850 confirm
O=C(Nc1nnc(-c2ccc(F)cc2)o1)c1cc(Cl)sc1Cl | 100 | 3 | 1 | 105 | nt | nt
O=C(NC(Cc1ccccc1)C(=O)O)c1ccc(S(=O)(=O)N2CCCCC2)cc1 (stereo not drawn) | 98 | -3 | -1 | 104 | nt | nt
C/C(=N\NC(=O)COc1ccc(C(C)(C)C)cc1)c1cc2ccccc2o1 | 109 | 9.5* | 44 | 111 | 105* | 39*
CCOC(=O)c1sc(-c2ccc(OC)cc2)cc1N | 103 | 9.7* | -1 | 105 | 109* | 30*
CCCCc1nc2sc3c(=O)[nH]c(=S)[nH]c3c2c2c1CCC2 | 95 | 1 | nt | nt | nt | nt
COc1ccc(-c2nc(-n3c(C)c(C(C)=O)c(C(C)=O)c3C)sc2C)cc1OC | 97 | -1 | 8 | 94 | nt | nt
COc1cccc(-c2sc3ccc(OC)cc3c2C#CCC(C)O)c1 (stereo not drawn) | 101 | 3 | 44 | nt | nt | nt
CCC(C)[C@H](NS(=O)(=O)c1ccc(C)cc1)C(=O)N1CCC(C(=O)N2CCC(C(N)=O)CC2)CC1 (stereo partly drawn) | 97 | 19* | -1 | nt | 22 | 6
Cc1cc(C(=O)COC(=O)c2nccnc2N)c(C)n1C | 98 | 9.1* | -3 | 79 | 104* | 32*
CCOC(=O)C/C(=N\Nc1ncnc2ccccc12)c1ccccc1 | 95 | 8.3* | 69* | nt | 84* | 35*
COc1c(C)cc(Br)cc1C(=O)Nc1cccc(NC(=O)c2ccco2)c1 | 81 | -4 | -3 | 80 | nt | nt
CN(C)Cc1c(C(=O)N/N=C/c2ccccc2OCc2c(F)cccc2Cl)nnn1-c1nonc1N | 90 | -2 | -2 | nt | nt | nt
O=C(Cn1[nH]c(=O)c2ccccc2c1=O)Nc1ccc(-c2nnc3n2CCCCC3)cc1 | 92 | 0 | -2 | 106 | nt | nt
CCCCN(Cc1nc2ccccc2c(=O)[nH]1)C(=O)c1nn(C)c(=O)c2ccccc12 | 99 | -2 | nt | nt | nt | nt
O=C(/C=C/c1ccccc1)CC(=O)c1ccccc1O | 104 | 8.9* | 9 | 90 | 72* | 29*
CCS/C(N)=N/N=C/c1cc(C)ccc1O | 89 | 3 | 1 | 103 | nt | nt
COc1cc(C(=O)Nc2nc3ccccc3[nH]2)ccc1OC(F)F | 99 | 9.6* | 1 | nt | 86* | 36*
CC(NC(=O)C(C)(C)C)c1nc2ccccc2n1C (stereo not drawn) | 108 | -1 | 6 | 87 | nt | nt
Cc1ccc(OCCCn2ccnc2)c([N+](=O)[O-])c1 | 100 | -1 | 37 | 90 | nt | nt
Cc1ccc(=O)n(-c2ccccc2)c1 | 97 | 0 | 14 | nt | nt | nt
O=C(N/N=C/c1cccc([N+](=O)[O-])c1)c1ccc2c(c1)OCCO2 | 94 | 8.9* | 12 | 87 | 119* | 37*
N#Cc1cc2c(nc1SCC(=O)Nc1nccs1)CCCCC2 | 96 | 0 | -9 | 84 | nt | nt
Cc1cc(C(=O)N/N=C/c2ccc(Cl)c([N+](=O)[O-])c2)c(C)n1-c1ccc(F)cc1 | 98 | 9.1* | 13 | 102 | -3 | 12*
Cc1ccccc1Oc1ccc(-c2nc(N)nc(N)n2)cc1 | 97 | 3 | 0 | 104 | nt | nt
C=CCn1c2ccccc2c(=O)c2cc(C#CC3(O)CCCCC3)ccc21 | 104 | 11* | 22 | nt | 104* | 55*
SMILES | ABCB6 inh 2 | FXN GAA850 act | AHR activator | STAT3 activator | GAA30 FXN cntr | GAA850 confirm
O=C(Nc1ccc2oc(-c3cccc4ccccc34)nc2c1)c1ncn[nH]1 | 89 | 8.8* | 12 | 100 | 104* | 41*
CC(=O)[C@H]1CC[C@H]2[C@@H]3C=CC4=CC(=O)CC[C@@]4(C)[C@@H]3CC[C@]12C | 95 | 3 | 0 | nt | nt | nt
N/C(Cc1nc(-c2ccc(F)cc2)cs1)=N\O | 105 | 1 | 4 | nt | nt | nt
CCN(CC)C(=O)c1sc2nc(-c3ccc(OC)cc3)cn2c1C | 103 | 9.8* | 1 | 97 | 125* | 41*
CC(C)(C)n1nnnc1C(c1ccc(C(F)(F)F)cc1)N(Cc1ccc(F)cc1)Cc1ccco1 (stereo not drawn) | 117 | 8.7* | -2 | 97 | 16 | 14*
Cc1cc(C)cc(OCC(=O)Nc2cccc(-c3nc4ncccc4o3)c2)c1 | 97 | 0 | 1 | 86 | nt | nt
CCc1ccc(NC(=O)CCn2nc(C)c(S(=O)(=O)N3CCCCC3)c2C)cc1 | 94 | 7.6* | 2 | nt | 7 | 8.6*
O=C(NCc1ccccc1)c1cccnc1Sc1ccccc1 | 99 | 3 | 1 | nt | nt | nt
COc1cc(NC(=O)Cn2ncc(Cl)c(Cl)c2=O)c(C)cc1[N+](=O)[O-] | 93 | 12* | nt | 78 | -82 | -18
Cc1ccccc1NC(=O)C(C)N1C(=O)c2ccccc2C1=O (stereo not drawn) | 103 | -2 | 1 | nt | nt | nt
CCOC(=O)c1sc(-c2ccccc2)cc1N | 99 | 8.9* | 7 | 105 | 87* | 23*
CCOC(=O)C1=C(C)N=C2c3ccccc3C(=O)C2C1c1ccc(Cl)cc1 (stereo not drawn) | 109 | 0 | 0 | 104 | nt | nt
N#Cc1cc2c(nc1SCC(N)=O)CCCCC2 | 97 | 9.6* | 12 | 96 | 108* | 38*
O=C(N/N=C/c1ccc(-c2ccc([N+](=O)[O-])cc2)o1)[C@H]1C[C@@H]1c1ccccc1 | 104 | 3 | 2 | nt | nt | nt
Fc1ccc(N2CCN(c3cnc4ccccc4n3)CC2)cc1 | 86 | 7.9* | 8 | nt | 106* | 41*
C/C(=N\NC(=S)Nc1ccc(C(C)C)cc1)c1ccc2c(c1)OCO2 | 99 | 3 | 34 | 94 | nt | nt
Cc1ccc([N+](=O)[O-])cc1N/C=C/C(=O)c1ccco1 | 96 | 9.3* | 17 | 134* | 27* | 25*
Oc1ccc(-c2cn3ccccc3n2)cc1O | 98 | 8.9* | 2 | nt | 109* | 33*
O=c1[nH]c2cc3c(cc2cc1CN(Cc1nnnn1CC1CCCO1)C1CCCC1)OCO3 (stereo not drawn) | 91 | 3 | 30 | 101 | nt | nt
Cc1ccc(NC(=O)C2Cc3ccccc3C(=O)O2)cc1 (stereo not drawn) | 90 | 8.3* | 16 | 92 | 86* | 33*
CN(C)C(=O)CCC(=O)N1CCCC(C(=O)c2ccc3c4c(cccc24)CC3)C1 (stereo not drawn) | 96 | 10* | 3 | 92 | 44* | 13*
CC(=O)c1cnc2cc(-c3ccc(C)cc3)nn2c1C | 94 | 11* | 15 | 101 | 128* | 42*
COc1ccc(CN2C(=O)C(CC(=O)NCCCCc3ccccc3)CC(C(=O)N3CCCCCC3)=C2C)cc1 (stereo not drawn) | 99 | nt | nt | nt | nt | nt

Screens deposited in PubChem BioAssay by several laboratories.
